Assay results as given in ChEMBL document CHEMBL1208662, “Antimicrobial activity and a SAR study of some novel benzimidazole derivatives bearing hydrazone moiety” (Eur J Med Chem, 2010).
Converted amounts (≈) assume the structure as drawn.

Experiments:
[1] = test system: Listeria monocytogenes; assay: Antimicrobial activity against Listeria monocytogenes by broth microdilution method; type: functional
Summary of the method: (§1)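 CLSI M7-A7 broth microdilution, two-fold serial dilutions 800 down to 1.5625 μg/mL in Mueller–Hinton broth, pH 7. Compounds dissolved in DMSO; DMSO-only solvent control. Overnight cultures at 35 ± 1 °C, inoculum matched to McFarland 0.5, final 0.5-2.5 × 10^5 cfu/mL. MIC taken as last well without growth, µg/mL. Run twice. Chloramphenicol reference.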

[2] = test system: Klebsiella pneumoniae; assay: Antimicrobial activity against Klebsiella pneumoniae by broth microdilution method; type: functional; summary of the method: as §1
[3] = test system: Staphylococcus aureus; assay: Antimicrobial activity against Staphylococcus aureus by broth microdilution method; type: functional; summary of the method: as §1
[4] = test system: Candida albicans; assay: Antimicrobial activity against Candida albicans by broth microdilution method; type: functional
Summary of the method: (§2)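 Yeasts grown overnight at 35 ± 1 °C in Sabouraud dextrose broth. Tested by CLSI M7-A7 broth microdilution in Sabouraud dextrose broth, pH 7, two-fold serial dilutions 800 down to 1.5625 μg/mL of DMSO-dissolved compound. DMSO-only control. Inoculum matched to McFarland 0.5, final 0.5-2.5 × 10^5 cfu/mL. MIC is last well without growth, µg/mL. Duplicate readings. Ketoconazole reference.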

[5] = test system: Nakaseomyces glabratus; assay: Antimicrobial activity against Candida glabrata by broth microdilution method; type: functional; summary of the method: as §2
[6] = test system: Escherichia coli; assay: Antimicrobial activity against Escherichia coli 25922 by broth microdilution method; type: functional; summary of the method: as §1
[7] = test system: Pseudomonas aeruginosa; assay: Antimicrobial activity against Pseudomonas aeruginosa by broth microdilution method; type: functional; summary of the method: as §1
[8] = test system: Enterococcus faecalis; assay: Antimicrobial activity against Enterococcus faecalis by broth microdilution method; type: functional; summary of the method: as §1
[9] = test system: Escherichia coli; assay: Antimicrobial activity against Escherichia coli 35218 by broth microdilution method; type: functional; summary of the method: as §1
[10] = test system: Salmonella typhimurium; assay: Antimicrobial activity against Salmonella Typhimurium by broth microdilution method; type: functional, Salmonella enterica subsp. enterica serovar Typhimurium; conditions: Salmonella enterica; summary of the method: as §1
[11] = test system: Bacillus subtilis; assay: Antimicrobial activity against Bacillus subtilis by broth microdilution method; type: functional; summary of the method: as §1
[12] = test system: Candida tropicalis; assay: Antimicrobial activity against Candida tropicalis by broth microdilution method; type: functional; summary of the method: as §2
[13] = test system: Proteus vulgaris; assay: Antimicrobial activity against Proteus vulgaris by broth microdilution method; type: functional; summary of the method: as §1
[14] = Toxicity in Artemia salina after 24 hrs; type: organism-based; conditions: in vivo

Row | Structure (SMILES) | MIC [1] | MIC [2] | MIC [3] | MIC [4] | MIC [5] | MIC [6] | MIC [7] | MIC [8] | MIC [9] | MIC [10] | MIC [11] | MIC [12] | MIC [13] | LC50 at 24 h [14]
1 | O=C(N/N=C/c1ccccc1)c1ccc(-c2nc3ccccc3[nH]2)cc1 | 400 µg/mL (≈ 1180 µM) | 25 µg/mL (≈ 73.4 µM) | 25 µg/mL (≈ 73.4 µM) | 50 µg/mL (≈ 147 µM) | 100 µg/mL (≈ 294 µM) | 100 µg/mL (≈ 294 µM) | 25 µg/mL (≈ 73.4 µM) | 12.5 µg/mL (≈ 36.7 µM) | 25 µg/mL (≈ 73.4 µM) | 12.5 µg/mL (≈ 36.7 µM) | 25 µg/mL (≈ 73.4 µM) | 100 µg/mL (≈ 294 µM) | 50 µg/mL (≈ 147 µM) | 
2 | O=C(N/N=C/c1ccc(O)cc1)c1ccc(-c2nc3ccccc3[nH]2)cc1 | 400 µg/mL (≈ 1120 µM) | 25 µg/mL (≈ 70.1 µM) | 50 µg/mL (≈ 140 µM) | 100 µg/mL (≈ 281 µM) | 100 µg/mL (≈ 281 µM) | 100 µg/mL (≈ 281 µM) | 25 µg/mL (≈ 70.1 µM) | 25 µg/mL (≈ 70.1 µM) | 25 µg/mL (≈ 70.1 µM) | 25 µg/mL (≈ 70.1 µM) | 25 µg/mL (≈ 70.1 µM) | 100 µg/mL (≈ 281 µM) | 25 µg/mL (≈ 70.1 µM) | 
3 | CN(C)c1ccc(/C=N/NC(=O)c2ccc(-c3nc4ccccc4[nH]3)cc2)cc1 | 200 µg/mL (≈ 522 µM) | 50 µg/mL (≈ 130 µM) | 50 µg/mL (≈ 130 µM) | 100 µg/mL (≈ 261 µM) | 50 µg/mL (≈ 130 µM) | 100 µg/mL (≈ 261 µM) | 25 µg/mL (≈ 65.2 µM) | 25 µg/mL (≈ 65.2 µM) | 25 µg/mL (≈ 65.2 µM) | 25 µg/mL (≈ 65.2 µM) | 25 µg/mL (≈ 65.2 µM) | 100 µg/mL (≈ 261 µM) | 50 µg/mL (≈ 130 µM) | 
4 | O=C(N/N=C/c1ccc(Cl)cc1)c1ccc(-c2nc3ccccc3[nH]2)cc1 | 100 µg/mL (≈ 267 µM) | 12.5 µg/mL (≈ 33.3 µM) | 12.5 µg/mL (≈ 33.3 µM) | 50 µg/mL (≈ 133 µM) | 50 µg/mL (≈ 133 µM) | 100 µg/mL (≈ 267 µM) | 25 µg/mL (≈ 66.7 µM) | 12.5 µg/mL (≈ 33.3 µM) | 25 µg/mL (≈ 66.7 µM) | 6.25 µg/mL (≈ 16.7 µM) | 25 µg/mL (≈ 66.7 µM) | 50 µg/mL (≈ 133 µM) | 25 µg/mL (≈ 66.7 µM) | > 1000 µg/mL
5 | O=C(N/N=C/c1ccc(Br)cc1)c1ccc(-c2nc3ccccc3[nH]2)cc1 | 200 µg/mL (≈ 477 µM) | 12.5 µg/mL (≈ 29.8 µM) | 25 µg/mL (≈ 59.6 µM) | 100 µg/mL (≈ 239 µM) | 100 µg/mL (≈ 239 µM) | 50 µg/mL (≈ 119 µM) | 25 µg/mL (≈ 59.6 µM) | 12.5 µg/mL (≈ 29.8 µM) | 25 µg/mL (≈ 59.6 µM) | 12.5 µg/mL (≈ 29.8 µM) | 25 µg/mL (≈ 59.6 µM) | 50 µg/mL (≈ 119 µM) | 25 µg/mL (≈ 59.6 µM) | > 1000 µg/mL
6 | O=C(N/N=C/c1ccc(F)cc1)c1ccc(-c2nc3ccccc3[nH]2)cc1 | 200 µg/mL (≈ 558 µM) | 25 µg/mL (≈ 69.8 µM) | 50 µg/mL (≈ 140 µM) | 100 µg/mL (≈ 279 µM) | 100 µg/mL (≈ 279 µM) | 50 µg/mL (≈ 140 µM) | 50 µg/mL (≈ 140 µM) | 25 µg/mL (≈ 69.8 µM) | 25 µg/mL (≈ 69.8 µM) | 6.25 µg/mL (≈ 17.4 µM) | 25 µg/mL (≈ 69.8 µM) | 50 µg/mL (≈ 140 µM) | 50 µg/mL (≈ 140 µM) | 
7 | Cc1ccc(/C=N/NC(=O)c2ccc(-c3nc4ccccc4[nH]3)cc2)cc1 | 200 µg/mL (≈ 564 µM) | 12.5 µg/mL (≈ 35.3 µM) | 25 µg/mL (≈ 70.5 µM) | 100 µg/mL (≈ 282 µM) | 100 µg/mL (≈ 282 µM) | 100 µg/mL (≈ 282 µM) | 50 µg/mL (≈ 141 µM) | 12.5 µg/mL (≈ 35.3 µM) | 25 µg/mL (≈ 70.5 µM) | 6.25 µg/mL (≈ 17.6 µM) | 50 µg/mL (≈ 141 µM) | 100 µg/mL (≈ 282 µM) | 25 µg/mL (≈ 70.5 µM) | > 1000 µg/mL
8 | COc1ccc(/C=N/NC(=O)c2ccc(-c3nc4ccccc4[nH]3)cc2)cc1 | 200 µg/mL (≈ 540 µM) | 25 µg/mL (≈ 67.5 µM) | 25 µg/mL (≈ 67.5 µM) | 100 µg/mL (≈ 270 µM) | 50 µg/mL (≈ 135 µM) | 50 µg/mL (≈ 135 µM) | 25 µg/mL (≈ 67.5 µM) | 12.5 µg/mL (≈ 33.7 µM) | 25 µg/mL (≈ 67.5 µM) | 6.25 µg/mL (≈ 16.9 µM) | 25 µg/mL (≈ 67.5 µM) | 50 µg/mL (≈ 135 µM) | 50 µg/mL (≈ 135 µM) | 
9 | O=C(N/N=C/c1ccc([N+](=O)[O-])cc1)c1ccc(-c2nc3ccccc3[nH]2)cc1 | 200 µg/mL (≈ 519 µM) | 25 µg/mL (≈ 64.9 µM) | 25 µg/mL (≈ 64.9 µM) | 50 µg/mL (≈ 130 µM) | 100 µg/mL (≈ 259 µM) | 100 µg/mL (≈ 259 µM) | 50 µg/mL (≈ 130 µM) | 25 µg/mL (≈ 64.9 µM) | 25 µg/mL (≈ 64.9 µM) | 12.5 µg/mL (≈ 32.4 µM) | 50 µg/mL (≈ 130 µM) | 100 µg/mL (≈ 259 µM) | 50 µg/mL (≈ 130 µM) | 
10 | O=C(N/N=C/c1ccc(C(F)(F)F)cc1)c1ccc(-c2nc3ccccc3[nH]2)cc1 | 200 µg/mL (≈ 490 µM) | 25 µg/mL (≈ 61.2 µM) | 25 µg/mL (≈ 61.2 µM) | 100 µg/mL (≈ 245 µM) | 100 µg/mL (≈ 245 µM) | 100 µg/mL (≈ 245 µM) | 50 µg/mL (≈ 122 µM) | 12.5 µg/mL (≈ 30.6 µM) | 25 µg/mL (≈ 61.2 µM) | 12.5 µg/mL (≈ 30.6 µM) | 50 µg/mL (≈ 122 µM) | 50 µg/mL (≈ 122 µM) | 50 µg/mL (≈ 122 µM) | 
11 | O=C(O)c1ccc(/C=N/NC(=O)c2ccc(-c3nc4ccccc4[nH]3)cc2)cc1 | 400 µg/mL (≈ 1040 µM) | 50 µg/mL (≈ 130 µM) | 50 µg/mL (≈ 130 µM) | 200 µg/mL (≈ 520 µM) | 200 µg/mL (≈ 520 µM) | 200 µg/mL (≈ 520 µM) | 100 µg/mL (≈ 260 µM) | 50 µg/mL (≈ 130 µM) | 50 µg/mL (≈ 130 µM) | 25 µg/mL (≈ 65 µM) | 50 µg/mL (≈ 130 µM) | 200 µg/mL (≈ 520 µM) | 100 µg/mL (≈ 260 µM) | 
12 | N#Cc1ccc(/C=N/NC(=O)c2ccc(-c3nc4ccccc4[nH]3)cc2)cc1 | 200 µg/mL (≈ 547 µM) | 12.5 µg/mL (≈ 34.2 µM) | 25 µg/mL (≈ 68.4 µM) | 100 µg/mL (≈ 274 µM) | 100 µg/mL (≈ 274 µM) | 100 µg/mL (≈ 274 µM) | 50 µg/mL (≈ 137 µM) | 12.5 µg/mL (≈ 34.2 µM) | 25 µg/mL (≈ 68.4 µM) | 12.5 µg/mL (≈ 34.2 µM) | 50 µg/mL (≈ 137 µM) | 50 µg/mL (≈ 137 µM) | 50 µg/mL (≈ 137 µM) | 
13 | O=C(N[C@H](CO)[C@H](O)c1ccc([N+](=O)[O-])cc1)C(Cl)Cl [CHLORAMPHENICOL] | 50 µg/mL (≈ 155 µM) | 12.5 µg/mL (≈ 38.7 µM) | 12.5 µg/mL (≈ 38.7 µM) |  |  | 12.5 µg/mL (≈ 38.7 µM) | 50 µg/mL (≈ 155 µM) | 12.5 µg/mL (≈ 38.7 µM) | 12.5 µg/mL (≈ 38.7 µM) | 12.5 µg/mL (≈ 38.7 µM) | 12.5 µg/mL (≈ 38.7 µM) |  | 50 µg/mL (≈ 155 µM) | 
14 | CC(=O)N1CCN(c2ccc(OCC3COC(Cn4ccnc4)(c4ccc(Cl)cc4Cl)O3)cc2)CC1 (configuration not stated) [KETOCONAZOLE] |  |  |  | 50 µg/mL (≈ 94.1 µM) | 25 µg/mL (≈ 47 µM) |  |  |  |  |  |  | 50 µg/mL (≈ 94.1 µM) |  | 
